KLK7 zymogen act – activates the human kallikrein-7 zymogen; P49862; purified proKLK7, EDANS-DABCYL substrate fluorescence; 100% is mature enzyme control, 0% vehicle; activation, % at 7 µM; 370,000 tested, 0.9% active; AID 652039;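 active = activation above the mean of all tested compounds plus 3 SD, computed per campaign excluding outliers beyond control limits, cut at about 13% in these data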
RanGTP-Impb inh – inhibitors of RanGTP-importin-beta interaction, primary screen, biochemical, FRET, CFP-Ran, YFP-importin-beta, homogeneous | 300,000 tested, 1.1% active | inhibition, % (test concentration not listed) | cell-free CFP-Ran/YFP-importin-beta FRET ratio | AID 2216;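 active = more than half of the replicate wells show a fall in the fluorescence ratio signal beyond about 16%, limit read from the data, passing the limit was not always enough; inconclusive = exactly half of the replicate wells pass the set limit; inactive = fewer than half of replicates pass the limit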;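 note: 0% = DMSO wells and 100% = Ran loaded with GDP instead of GTP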
Wee1 degr inh – inhibitors of human Wee1 degradation; reporter increase, % at 5 µM; P30291; HeLa Luc-Wee1K328M stability, luciferase luminescence; 100% = proteasome inhibitor MG132 effect; AID 1321; 220,000 tested, 1.2% active;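 active = activation above the mean of all tested compounds plus 3 SD, set per screening run, cut at about 8.8% in these data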;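 note: cells exposed to compound for 20 h before luminescence read; 0% = DMSO alone and 100% = MG132 at 30 µM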
AI-2 QS mod – modulates the Vibrio harveyi AI-2 quorum sensing system; Vibrio harveyi JMH597 AI-2 luminescence/OD600 ratio, 9 h; stronger effect = lower value; strain lacks LuxN and CqsS sensors; 0 = neutral-control median; activity change, % at 7.5 µM; 300,000 tested, 0.4% active; AID 2094; in the data active = activity change below about -75%, passing the limit was not always enough; inconclusive = no clear call, values can overlap the other calls;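 note: luminescence divided by OD600 gain over 9 h not by final OD600 alone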
Runt-SMMHC FRET – inhibitors of human RUNX1 Runt domain binding to CBFb-SMMHC | AID 1434 | 220,000 tested, 0.74% active | Cerulean-Runt/Venus-CBFb-SMMHC FRET ratio 530/480, 1 h | Q01196+Q13951 | inhibition, % at 20 µM;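 active = mean inhibition across duplicate retests at 20 µM reaching about 50%, limit read from the data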;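 note: 0% = DMSO wells and 100% = wells with excess untagged CBFb-SMMHC; inhibitors lower the FRET ratio by blocking Runt binding to CBFb-SMMHC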
Runt-CBFb FRET – blocks binding of human RUNX1 Runt domain to CBFb. Q01196+Q13951. Cerulean-Runt/Venus-CBFb FRET ratio 530/480, 1 h. inhibition, % at 20 µM. 220,000 tested, 0.46% active. AID 1496;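 active = inhibition over about 50% at 20 µM in the single-dose screen, limit read from the data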;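 note: 0% = DMSO wells and 100% = excess unlabeled CBFb competitor control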
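Buffer or medium: Tris pH 7.5 buffer with BSA. Assay system: Cerulean-labeled Runt domain protein. Amount: each fluorescent fusion protein 100 nM. Read-out basis: loss of energy transfer signal. Incubation: 1 h compound exposure, room temperature. Probe or stimulus: Venus-CBFb binding partner, 100 nM. Detection: FRET, excitation 422 nm, emission at 530 and 480 nm.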
Wee1 degr conf – confirmation of human Wee1 degradation inhibitors; HeLa Luc-Wee1K328M degradation, luminescence; vehicle 0%, proteasome-blocked wells 100%; activation, % at 5 µM; shares compounds with Wee1 degr inh; 1,100 tested, 4% active; in the data active = activation above about 8.9%
* marks the source's active call; other numbers are inactive results; ? = inconclusive; · = no result shown. Most compounds without a hit are left out; they make up all but 2.9% or so of the library.

SMILES | KLK7 zymogen act | RanGTP-Impb inh | Wee1 degr inh | AI-2 QS mod | Runt-SMMHC FRET | Runt-CBFb FRET | Wee1 degr conf
COc1cc([N+](=O)[O-])ccc1NC(=O)CCCOc1cc(C)ccc1C | 0 | 2 | 13* | 18 | -2 | 1 | 0
CCS(=O)(=O)N1Cc2ccccc2CC1C(=O)Nc1ccc(F)cc1 (configuration not stated) | 0 | 1 | 15* | 33 | 80* | 2 | 0
Cc1ccc(S(=O)(=O)N(CC(=O)NC2CCC(C)CC2)c2cc(C)cc(C)c2)cc1 (configuration not stated) | -1 | · | · | · | · | · | ·
Clc1ccc(Nc2nc(C3CC3)cs2)cc1 | 0 | 0 | 12* | -3 | -4 | 4 | 4
COc1ccccc1-c1ccc(SCc2ccccc2F)nn1 | 0 | -3 | 13* | 25 | 0 | -1 | 14*
Cc1csc2sc(-c3ccnc(SCC(=O)NCc4ccccc4)n3)c(C)c12 | -2 | 6 | 14* | 14 | -3 | -2 | 22*
O=C(Nc1ccc(N2CCCCC2)cc1)c1ccc(F)cc1 | -1 | -1 | 11* | 5 | -1 | 0 | 2
CCCCc1c(C)nc(Nc2ccc(OC)cc2)[nH]c1=O | -1 | -3 | 18* | 1 | 1 | -3 | -1
CCOc1ccc(NC(=S)Nc2ccc(OCc3ccccc3)cc2)cc1 | 0 | 0 | 16* | 32 | 5 | 3 | 1
CCCCn1c(SCC(=O)NC(C)CC)nc2ccc(N3CCOCC3)cc2c1=O (configuration not stated) | 2 | -4 | -2 | -4 | -4 | 0 | ·
N=c1c(C(=O)NCc2ccc3c(c2)OCO3)cc2c(=O)n3ccccc3nc2n1CC1CCCO1 (configuration not stated) | 1 | -13 | · | 14 | · | · | ·
COc1ccc(CNC(=O)c2cc3c(=O)n4ccccc4nc3n(Cc3ccco3)c2=N)cc1 | · | · | -1 | · | · | · | ·
CN1CCN(C(=O)CCC(=O)NCc2ccc(F)cc2)CC1 | 0 | 2 | · | 2 | · | · | ·
COc1cc(OC)cc(C(=O)NC(=S)Nc2ccc(NC(=O)c3ccco3)cc2)c1 | 0 | -4 | 2 | 22 | 3 | -2 | ·
COc1ccc(N2CCN(C(=O)c3cc4c(=O)n(Cc5ccccc5)ccc4nc3C)CC2)cc1 | 0 | 2 | · | -27 | · | · | ·
CCOC(=O)c1c(-c2ccccc2)csc1NC(=O)CSc1nnc(C)s1 | 0 | -2 | 12* | 22 | 2 | -4 | -1
Cc1cnc(NC(=O)c2cccc(S(=O)(=O)N3CC(C)OC(C)C3)c2)s1 (configuration not stated) | 1 | 3 | 4 | 10 | 0 | -1 | ·
Cc1cc(C)nc(NS(=O)(=O)c2ccc(N/C=C/C(=O)c3ccc(Cl)cc3)cc2)n1 | 0 | 5 | 14* | 16 | 25 | 12 | 0
O=C(CCn1c(=O)oc2cc(Cl)ccc21)Nc1ccc(N2CCOCC2)cc1 | -1 | 0 | · | 5 | · | · | ·
Cc1c(NC(=O)COC(=O)c2ccc(O)cc2)c(=O)n(-c2ccccc2)n1C | 0 | · | · | · | · | · | ·
O=C(Nc1ccc(S(=O)(=O)Nc2nccs2)cc1)c1cnc(Cl)c(Cl)c1 | 0 | -2 | 19* | 10 | -17 | 0 | 0
Cc1ccc(NC(=S)NNC(=O)Nc2ccccc2)cc1 | -1 | -1 | 14* | 10 | 1 | 8 | 4
COc1cccc(CNCc2cccnc2)c1OCc1ccccc1 | 0 | ? | 13* | 15 | 0 | 0 | -1
CCOc1ccc(/C=C/C(=O)Oc2ccc(OC)cc2)cc1 | 7 | -2 | · | 9 | · | · | ·
O=C(COc1ccc2c(c1)CCC2)N1CCN(c2ccccc2F)CC1 | -1 | 1 | 10* | 13 | -3 | -3 | ·
O=C(CN1CCC(NC(=O)NC2CCCC2)CC1)Nc1ccc2c(c1)OCCO2 | 0 | · | · | · | · | · | ·
